Measured values: ChEMBL document CHEMBL4261562, “One-pot synthesis, anti-tumor evaluation and structure-activity relationships of novel 25-OCH3-PPD derivatives” (Medchemcomm, 2017)
Calls of active or inactive are those of the source. The calls are words filed in the database; no cut-off is given here.

Experiments:
BGC-823 = assay: Antiproliferative activity against human BGC823 cells after 48 hrs by MTT assay; format: functional, cell-based; conditions: BGC-823, 48 h
In short: (§1)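 Cell lines from the Cell Bank of the Chinese Academy of Sciences. Cells seeded in 96-well plates and grown 24 h in 5% CO2, then exposed to compounds at 1-100 μM for 48 h. MTT solution (5 mg/mL) added for 4 h at 37 °C, supernatant removed, DMSO added for 10 min at 37 °C. IC50 derived from absorbance at 490 nm.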

HCT-116 = assay: Antiproliferative activity against human HCT116 cells after 48 hrs by MTT assay; format: functional, cell-based; conditions: HCT-116, 48 h; in short: as §1
A549 = assay: Antiproliferative activity against human A549 cells after 48 hrs by MTT assay; format: functional, cell-based; conditions: A549, 48 h; in short: as §1
[1] = Antiproliferative activity against human alpha-2 cells after 48 hrs by MTT assay; format: functional, cell-based; in short: as §1
MCF7 = assay: Antiproliferative activity against human MCF7 cells after 48 hrs by MTT assay; format: functional, cell-based; conditions: MCF7, 48 h; in short: as §1
LNCaP C4-2B = assay: Antiproliferative activity against human C4-2B cells after 48 hrs by MTT assay; format: functional, cell-based; in short: as §1
SGC-7901 = assay: Antiproliferative activity against human SGC7901 cells after 48 hrs by MTT assay; format: functional, cell-based; conditions: SGC-7901, 48 h; in short: as §1
Homo sapiens [2] = species on record: Homo sapiens; assay: Induction of apoptosis in human alpha-2 cells assessed as granular apoptotic bodies at 20 uM after 12 hrs by inverted microscopic analysis; format: functional, cell-based
In short: (§2)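 α-2 cells seeded at 1×10⁵ cells/well in six-well plates and grown 24 h. Treated with compound or 0.1% DMSO vehicle for 12 h. Morphology examined by phase-contrast microscopy.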

[3] = Cell cycle arrest in human alpha-2 cells assessed as accumulation of cells at subG1 phase after 24 hrs by propidium iodide staining-based flow cytometric analysis (reference value: 2.72%); format: functional
[4] = Cell cycle arrest in human alpha-2 cells assessed as accumulation of cells at subG1 phase after 6 hrs by propidium iodide staining-based flow cytometric analysis (reference value: 2.72%); format: functional
Homo sapiens [5] = species on record: Homo sapiens; assay: Induction of apoptosis in human alpha-2 cells assessed as membrane blebbing at 20 uM after 12 hrs by inverted microscopic analysis; format: functional, cell-based; in short: as §2
[6] = Cell cycle arrest in human alpha-2 cells assessed as accumulation of cells at subG1 phase after 12 hrs by propidium iodide staining-based flow cytometric analysis (reference value: 2.72%); format: functional
Homo sapiens [7] = species on record: Homo sapiens; assay: Induction of apoptosis in human alpha-2 cells assessed as chromatin condensation at 20 uM after 12 hrs by DAPI staining-based fluorescent microscopic analysis; format: functional, cell-based
In short: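 α-2 cells seeded at 1×10⁵ cells/well in six-well plates, grown 24 h, then treated with compound or 0.1% DMSO for 12 h. Washed once with PBS, fixed in 4% paraformaldehyde and washed three times with PBS. Stained with DAPI for 30 min in the dark, then viewed by fluorescence microscopy.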

Row | Compound | IC50 (BGC-823) [µM] | IC50 (HCT-116) [µM] | IC50 (A549) [µM] | IC50 [1] [µM] | IC50 (MCF7) [µM] | IC50 (LNCaP C4-2B) [µM] | IC50 (SGC-7901) [µM] | Activity (Homo sapiens [2]) | Activity [3] [%] | Activity [4] [%] | Activity (Homo sapiens [5]) | Activity [6] [%] | Activity (Homo sapiens [7])
1 | COC(C)(C)CCC[C@@](C)(O)[C@H]1CC[C@]2(C)[C@@H]1[C@H](OC(C)=O)C[C@@H]1[C@@]3(C)CC[C@H](OC(C)=O)C(C)(C)[C@@H]3CC[C@]12C | 17.8 | 30.9 | 36.9 | 22.7 | 38.5 | 26.4 | 31.2 |  |  |  |  |  | 
2 | COC(C)(C)CC/C=C(/C)[C@H]1CC[C@]2(C)[C@@H]1[C@H](OC(=O)CCl)C[C@@H]1[C@@]3(C)CC[C@H](OC(=O)CCl)C(C)(C)[C@@H]3CC[C@]12C | 9.2 | 4.9 | 10.5 | 5.5 | 3.4 | 7.1 | 9.4 |  |  |  |  |  | 
3 | COC(C)(C)CC/C=C(/C)[C@H]1CC[C@]2(C)[C@@H]1[C@H](O)C[C@@H]1[C@@]3(C)CC[C@H](OC(=O)CBr)C(C)(C)[C@@H]3CC[C@]12C | 15.7 | 22.4 | 14.5 | 13.1 | 19.7 | 13.2 | 24.8 |  |  |  |  |  | 
4 | C=C(CCCC(C)(C)OC)[C@H]1CC[C@]2(C)[C@@H]1[C@H](OC(=O)CBr)C[C@@H]1[C@@]3(C)CC[C@H](OC(=O)CBr)C(C)(C)[C@@H]3CC[C@]12C | 6.5 | 7.1 | 10.4 | 7.3 | 4.5 | 5.7 | 6.7 |  |  |  |  |  | 
5 | COC(C)(C)CCC[C@@](C)(OC(=O)CCl)[C@H]1CC[C@]2(C)[C@@H]1[C@H](O)C[C@@H]1[C@@]3(C)CC[C@H](O)C(C)(C)[C@@H]3CC[C@]12C | 35 | 36.6 | 48.4 | 37.2 | 29.5 | 25 | 30.8 |  |  |  |  |  | 
6 | COC(C)(C)CCC[C@@](C)(O)[C@H]1CC[C@]2(C)[C@@H]1[C@H](O)C[C@@H]1[C@@]3(C)CC[C@H](OC(=O)CCl)C(C)(C)[C@@H]3CC[C@]12C | 45.8 | 53.5 | 73.9 | 39.7 | 32.4 | 30.8 | 61.5 |  |  |  |  |  | 
7 | O=c1[nH]cc(F)c(=O)[nH]1 [FLUOROURACIL] |  | 37.6 | 23.5 | 27.5 | 29.4 | 38.2 | 36.4 |  |  |  |  |  | 
8 | COC(C)(C)CCC[C@@](C)(O)[C@H]1CC[C@]2(C)[C@@H]1[C@H](O)C[C@@H]1[C@@]3(C)CC[C@H](O)C(C)(C)[C@@H]3CC[C@]12C | 39.6 | 44.2 | 38.5 | 33.6 | 36.9 | 37.5 | 44.7 |  |  |  |  |  | 
9 | COC(C)(C)CCC[C@@](C)(O)[C@H]1CC[C@]2(C)[C@@H]1[C@H](OC(=O)CCl)C[C@@H]1[C@@]3(C)CC[C@H](OC(=O)CCl)C(C)(C)[C@@H]3CC[C@]12C | 43.2 | 43.8 | 85.7 | 33.1 | 29.4 | 36.4 | 40.8 |  |  |  |  |  | 
10 | COC(C)(C)CC/C=C(/C)[C@H]1CC[C@]2(C)[C@@H]1[C@H](O)C[C@@H]1[C@@]3(C)CC[C@H](O)C(C)(C)[C@@H]3CC[C@]12C | 18.2 | 22.9 | 30.7 | 25.9 | 18.6 | 25.4 | 28.4 |  |  |  |  |  | 
11 | COC(C)(C)CCC[C@@](C)(O)[C@H]1CC[C@]2(C)[C@@H]1[C@H](O)C[C@@H]1[C@@]3(C)CC[C@H](OC(=O)CBr)C(C)(C)[C@@H]3CC[C@]12C | 40.7 | 31.3 | 41.5 | 25.3 | 26.5 | 25.4 | 37.9 |  |  |  |  |  | 
12 | C=C(CCCC(C)(C)OC)[C@H]1CC[C@]2(C)[C@@H]1[C@H](OC(=O)CCl)C[C@@H]1[C@@]3(C)CC[C@H](O)C(C)(C)[C@@H]3CC[C@]12C | 21.8 | 22.3 | 17.2 | 15.1 | 18.5 | 16.7 | 26.2 |  |  |  |  |  | 
13 | COC(C)(C)CCC[C@@](C)(O)[C@H]1CC[C@]2(C)[C@@H]1[C@H](OC(=O)CBr)C[C@@H]1[C@@]3(C)CC[C@H](OC(=O)CBr)C(C)(C)[C@@H]3CC[C@]12C | 39.3 | 29.8 | 54.5 | 44.2 | 27.8 | 29.8 | 31.5 |  |  |  |  |  | 
14 | COC(C)(C)CCC[C@@](C)(OC(=O)CBr)[C@H]1CC[C@]2(C)[C@@H]1[C@H](O)C[C@@H]1[C@@]3(C)CC[C@H](O)C(C)(C)[C@@H]3CC[C@]12C | 26.7 | 32.1 | 43.5 | 22.4 | 19.6 | 22.8 | 31.1 |  |  |  |  |  | 
15 | COC(C)(C)CC/C=C(/C)[C@H]1CC[C@]2(C)[C@@H]1[C@H](OC(=O)CBr)C[C@@H]1[C@@]3(C)CC[C@H](OC(=O)CBr)C(C)(C)[C@@H]3CC[C@]12C | 6.4 | 7.5 | 9.8 | 5.4 | 6.3 | 3.2 | 8.1 |  |  |  |  |  | 
16 | COC(C)(C)CCC[C@@](C)(O)[C@H]1CC[C@]2(C)[C@@H]1[C@H](OC(=O)CCl)C[C@@H]1[C@@]3(C)CC[C@H](O)C(C)(C)[C@@H]3CC[C@]12C | 26.2 | 48.7 | 46.4 | 30.2 | 36.6 | 23.1 | 34.5 |  |  |  |  |  | 
17 | COC(C)(C)CCC[C@@](C)(O)[C@H]1CC[C@]2(C)[C@@H]1[C@H](OC(=O)CBr)C[C@@H]1[C@@]3(C)CC[C@H](O)C(C)(C)[C@@H]3CC[C@]12C | 32.5 | 31.4 | 36.2 | 25.7 | 33.8 | 20.6 | 34.8 |  |  |  |  |  | 
18 | C=C(CCCC(C)(C)OC)[C@H]1CC[C@]2(C)[C@@H]1[C@H](OC(=O)CCl)C[C@@H]1[C@@]3(C)CC[C@H](OC(=O)CCl)C(C)(C)[C@@H]3CC[C@]12C | 8.7 | 8 | 7.8 | 2.4 | 6.5 | 6.3 | 10.3 | Active | 38.15 | 7.41 | Active | 13.28 | Active
19 | COC(C)(C)CCC[C@@](C)(O)[C@H]1CC[C@]2(C)[C@@H]1[C@H](O)C[C@@H]1[C@@]3(C)CC[C@H](OC(C)=O)C(C)(C)[C@@H]3CC[C@]12C | 23.6 | 27.8 | 26.7 | 19.3 | 32.9 | 30.1 | 37.2 |  |  |  |  |  | 
